Measured values from different studies.
Target: Interleukin-1 receptor-associated kinase 1 (IRAK1, Homo sapiens, UniProt P51617)

The remaining binding of `Cc1ccc(NC(=O)c2ccnc(C(F)(F)F)c2)cc1-c1cc(OCCO)nc(N2CCOCC2)c1` is reported as 100% (binding; 1 µM).
`CO[C@@H]1[C@H](N(C)C(=O)c2ccccc2)C[C@H]2O[C@]1(C)n1c3ccccc3c3c4c(c5c6ccccc6n2c5c31)C(=O)NC4` gave an inhibition of 19% (enzyme activity, inhibitor; 1 µM).
`C[C@H]1CC[C@H](n2c3cnccc3c3cnc(Nc4ccc5c(n4)CCN(C(=O)CO)C5)nc32)CC1` gave a remaining signal of 23% (cell-free assay; 1 µM).
The inhibition of `C#Cc1cc(-c2cc(Nc3nc(N[C@@H](C)c4ccc(F)cn4)ncc3Cl)n[nH]2)ccc1C=O` is reported as 10.8% (enzyme activity, inhibitor; 0.2 µM).
For `COc1ccc2oc(-c3ccc4nc(N)oc4c3)c/c(=N\c3ccccc3NC(=O)CCN)c2c1`, the remaining binding was 102% (binding; 1 µM).
For `CCCCC(=O)Nc1ccc(-c2ccc3ncn(CCC)c(=O)c3c2)cn1`, the remaining binding was 75% (binding, competition with immobilised ligand; 0.5 µM).
The remaining binding of `C1=C/COCc2cc(ccc2OCCN2CCCC2)Nc2nccc(n2)-c2cccc(c2)COC/1` is reported as 0% (binding; 0.1 µM).
`C=CC(=O)N1CCC([C@@H]2CCNc3c(C(N)=O)c(-c4ccc(Oc5ccccc5)cc4)nn32)CC1` has an inhibition of 0% (enzyme activity, inhibitor; 1 µM).
`Cc1cc(O)c(-c2ccc([C@@H](C)CN(C)C)cc2)c2c1[nH]c(=O)c1sccc12` gave an inhibition of -2.56% (enzyme activity, inhibitor; 0.1 µM).
